According to ChEMBL document CHEMBL1138785, “Stereoselective synthesis of sugar-modified enyne analogues of adenosine and uridine. Interaction with S-adenosyl-L-homocysteine hydrolase and antiviral and cytotoxic effects” (J Med Chem, 2004):

Legend:
[1] = Minimum cytotoxic concentration was determined; settings: human
Outline: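 Human embryonic lung (HEL) cell cultures, run alongside the CMV (AD-169, Davis) and VZV (OKA, 07/1) antiviral tests. Minimum cytotoxic concentration is the lowest compound level that causes cytotoxicity.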

[2] = system: HeLa; assay: Minimum inhibitory concentration required to inhibit vesicular stomatitis virus; assay type: functional; settings: Homo sapiens
Outline: (§1)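 HeLa cell cultures infected with vesicular stomatitis virus, Coxsackie B4 virus or respiratory syncytial virus. The read-out is the minimum inhibitory concentration (MIC), with compounds tested up to 100 or 700 μM.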

[3] = system: HeLa; assay: Minimum inhibitory concentration required to inhibit respiratory syncytial virus; assay type: functional; settings: Homo sapiens; outline: as §1
[4] = system: HeLa; assay: Minimum inhibitory concentration required to inhibit Coxsackie B4 virus; assay type: functional; settings: Homo sapiens; outline: as §1
[5] = system: MT4; assay: Ratio of cytotoxicity to antiviral activity was determined; assay type: functional, Homo sapiens
Outline: (§2)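 MT-4 cells infected with HIV-1 (strain IIIB) or HIV-2 (strain ROD), with viability read by MTT. The read-out is the 50% inhibitory concentration (IC50). CC50 was measured in MT-4 cells, and the selectivity index was calculated as CC50/IC50.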

[6] = system: Human immunodeficiency virus 2; assay: Inhibition concentration required to inhibit HIV-2 was determined by MT-4/MTT assay; assay type: functional, organism-based; outline: as §2
[7] = system: Human immunodeficiency virus 1; assay: Inhibition concentration required to inhibit HIV-1 was determined by MT-4/MTT assay; assay type: functional, organism-based; outline: as §2
[8] = system: Human immunodeficiency virus 2; assay: Inhibition concentration required to inhibit ROD strain was determined by MT-4/MTT assay; assay type: functional, organism-based; outline: as §2
[9] = system: Human immunodeficiency virus 1; assay: Inhibition concentration required to inhibit HIV-IIIB was determined by MT-4/MTT assay; assay type: functional, organism-based; outline: as §2
[10] = target: T1, Adenosylhomocysteinase (Homo sapiens, UniProt P23526)
Target sequence in this assay (P23526 2-432 limits assumed): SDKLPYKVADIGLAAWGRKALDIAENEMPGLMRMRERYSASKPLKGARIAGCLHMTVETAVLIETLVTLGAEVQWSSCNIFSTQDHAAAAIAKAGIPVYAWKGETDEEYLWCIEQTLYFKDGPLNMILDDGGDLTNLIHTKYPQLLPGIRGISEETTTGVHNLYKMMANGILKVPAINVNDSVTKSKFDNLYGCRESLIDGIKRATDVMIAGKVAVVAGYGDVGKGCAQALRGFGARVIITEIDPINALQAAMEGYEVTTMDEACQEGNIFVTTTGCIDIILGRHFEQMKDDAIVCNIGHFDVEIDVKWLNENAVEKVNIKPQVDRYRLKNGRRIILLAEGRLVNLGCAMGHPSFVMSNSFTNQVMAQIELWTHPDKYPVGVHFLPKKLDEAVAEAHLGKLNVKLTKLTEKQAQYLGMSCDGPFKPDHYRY

[11] = target: T1, Adenosylhomocysteinase; assay: Inhibition of recombinant Placental Adenosylhomocysteinase
Target sequence in this assay (P23526 whole entry): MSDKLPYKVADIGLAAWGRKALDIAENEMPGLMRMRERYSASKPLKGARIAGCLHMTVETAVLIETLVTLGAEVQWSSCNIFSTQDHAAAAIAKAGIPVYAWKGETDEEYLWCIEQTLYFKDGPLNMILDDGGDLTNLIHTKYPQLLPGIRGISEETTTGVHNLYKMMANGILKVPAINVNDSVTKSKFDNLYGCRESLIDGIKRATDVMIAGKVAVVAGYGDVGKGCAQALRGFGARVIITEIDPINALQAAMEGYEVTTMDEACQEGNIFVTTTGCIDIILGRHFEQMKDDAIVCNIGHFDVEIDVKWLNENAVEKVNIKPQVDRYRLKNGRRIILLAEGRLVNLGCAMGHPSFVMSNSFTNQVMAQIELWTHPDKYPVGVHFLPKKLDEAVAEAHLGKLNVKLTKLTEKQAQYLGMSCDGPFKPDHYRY

[12] = system: Cytomegalovirus; assay: Activity against CMV (AD-169 strain) was determined; assay type: functional, organism-based; settings: Human betaherpesvirus 5
Outline: (§3)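 Human embryonic lung (HEL) cell cultures infected with human cytomegalovirus, AD-169 or Davis strain. The read-out is the 50% effective concentration (EC50). Cytotoxicity was measured in the same cells as the 50% cytotoxic concentration (CC50).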

[13] = system: Cytomegalovirus; assay: Activity against CMV (Davis strain) was determined; assay type: functional, organism-based; settings: Human betaherpesvirus 5; outline: as §3
[14] = target: T1, Adenosylhomocysteinase; assay: Inhibition of recombinant human placental AdoHcy hydrolase
Outline: (§4)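 Recombinant enzyme (2.5 μg) preincubated with inhibitor at 0–200 μM for 0–20 min at 37 °C in 50 mM potassium phosphate, pH 7.2, 1 mM EDTA. Residual synthetic-direction activity was measured with 1 mM Ado and 1 mM Hcy for 1 min at 37 °C, stopped with HClO4, and AdoHcy quantified by reversed-phase HPLC at 258 nm. Ki and kinact came from fitting kobs = kinact[I]/(Ki+[I]).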
Target sequence in this assay (P23526 whole entry): as above

[15] = target: T1, Adenosylhomocysteinase; assay: Rate at which the compound inactivates human placental AdoHcy hydrolase enzyme was determined; assay type: functional; outline: as §4
Target sequence in this assay (P23526 2-432 limits assumed): as the sequence (P23526 2-432 limits assumed) above

Work on `CCOC(=O)/C=C\C#C[C@H]1OC(n2cnc3c(N)ncnc32)[C@H](O)[C@@H]1O` (some centres not stated) yielded an MCC [1] of no less than 11 µM.

Compound `C#C/C=C\[C@H]1OC(n2cnc3c(N)ncnc32)[C@H](O)[C@@H]1O` (some centres not stated) has an MIC [2] greater than 700 µM, an MIC [3] greater than 700 µM and an MIC [4] greater than 700 µM. It also gave an MCC [1] of no less than 350 µM.

For `C#C/C=C\[C@H]1OC(n2ccc(=O)[nH]c2=O)[C@H](O)[C@@H]1O` (some centres not stated), the CC50/IC50 [5] was 7, the MIC [2] was greater than 100 µM and the MIC [3] was greater than 100 µM. The MIC [4] was greater than 100 µM and the MCC [1] was no less than 350 µM.

Work on `C#C/C=C/[C@H]1OC(n2ccc(=O)[nH]c2=O)[C@H](O)[C@@H]1O` (some centres not stated) yielded an MIC [2] greater than 700 µM, an MIC [3] greater than 700 µM and an MIC [4] greater than 700 µM. The MCC [1] was no less than 350 µM.

In the case of `O=c1ccn(C2O[C@H](/C=C/C#CI)[C@@H](O)[C@H]2O)c(=O)[nH]1` (some centres not stated), the IC50 [6] is reported as 1800 nM, the IC50 [7] is reported as 1800 nM and the CC50/IC50 [5] is reported as 3. The MIC [2] was greater than 100 µM, the MIC [3] was greater than 100 µM and the IC50 [8] was 1800 nM. For the same compound, the MIC [4] was greater than 100 µM, the MCC [1] was no less than 50 µM and the IC50 [9] was 1800 nM.

Compound `C#C/C=C/[C@H]1OC(n2cnc3c(N)ncnc32)[C@H](O)[C@@H]1O` (some centres not stated) has a K inact [10] of 2.57 min⁻¹, a Ki [11] of 550 nM and an MIC [2] greater than 100 µM. The MIC [3] was greater than 100 µM, the MIC [4] was greater than 100 µM and the EC50 [12] was 50000 nM. The EC50 [13] was 30000 nM and the MCC [1] was no less than 350 µM.

`Nc1ncnc2c1ncn2C1O[C@H](/C=C/C#CI)[C@@H](O)[C@H]1O` (some centres not stated) showed an IC50 [6] of 1100 nM, an IC50 [7] of 1100 nM and a CC50/IC50 [5] of 7. For the same compound, the Ki [14] was 118000 nM, the MIC [2] was greater than 100 µM and the MIC [3] was greater than 100 µM. For the same compound, the IC50 [8] was 1100 nM, the MIC [4] was greater than 100 µM and the MCC [1] was no less than 50 µM. The IC50 [9] was 1100 nM and the K inact [15] was 1.49 min⁻¹.
